Laboratory results taken from article PMC6034508 (Inorganic chemistry, 2018).
One block for each compound: values may come before it.

Experiments:
DU-145 cells = test: Confocal imaging of intracellular fluorescence; format: cell-based; conditions: DU-145, CLIK-148 50 μM for 24 h before 7 (30 μM)
Method in brief: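 Live DU-145 cells are grown 48 h in 35 mm dishes (DMEM, 10% FBS, 37 °C, 5% CO2), then given 30 μM test compound or DMSO vehicle for 2 h, washed thrice and imaged in PBS. In the inhibition arm, cells receive 50 μM CLIK-148 for 24 h first. Confocal imaging uses 405 nm excitation, 501–740 nm emission and 1.5 μm z-stacks, with four biological replicates at 20×. Thresholded fluorescence per image is divided by manual cell count.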

CTSL [1] = target: T1, CTSL (Homo sapiens, UniProt P07711); conditions: literature value; ref [47]; cited from earlier work
T1 sequence (P07711 114-333): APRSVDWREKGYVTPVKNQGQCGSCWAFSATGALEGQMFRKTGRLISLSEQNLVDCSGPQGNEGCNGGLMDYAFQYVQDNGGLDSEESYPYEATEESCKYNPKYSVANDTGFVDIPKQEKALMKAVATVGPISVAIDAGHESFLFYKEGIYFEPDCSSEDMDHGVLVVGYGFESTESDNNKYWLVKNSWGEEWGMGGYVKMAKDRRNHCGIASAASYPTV

CTSB = CTSB (Homo sapiens, UniProt P07858); test: Cathepsin B inhibition, progress curve assay with Z-Arg-Arg-AMC; format: biochemical
Method in brief: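 Buffer is 0.4 M acetate, pH 5.5, with 5 mM EDTA, 0.01% Triton X-100, DTT 10 mM and <1% DMSO, at 25 °C. Test compound is run at 1 nM to 100 μM. Enzyme is added last, and free AMC release is followed at once over 15 min. Progress curves are fitted to obtain kinact and Ki. CA-074 is the positive control. Values are means of three independent experiments ± SD.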

CTSL [2] = target: T1, CTSL; test: Cathepsin L inhibition, progress curve assay with Z-Phe-Arg-AMC; format: biochemical
CTSS = CTSS (Homo sapiens, UniProt P25774); test: Cathepsin S inhibition, progress curve assay with Z-Val-Val-Arg-AMC; format: biochemical
CTSS, sequence (P25774 115-331): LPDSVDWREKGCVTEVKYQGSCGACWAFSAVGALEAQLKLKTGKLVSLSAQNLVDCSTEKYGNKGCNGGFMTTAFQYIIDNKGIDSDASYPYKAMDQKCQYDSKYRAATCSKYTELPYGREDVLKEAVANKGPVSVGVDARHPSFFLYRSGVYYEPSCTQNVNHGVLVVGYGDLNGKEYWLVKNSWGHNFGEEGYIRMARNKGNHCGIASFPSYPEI
Method in brief: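 Buffer is 50 mM phosphate, pH 6.5, with 2.5 mM EDTA, DTT 8 mM and <1% DMSO, at 25 °C. Test compound is run at 1–20 μM. […] Results are averages of three independent experiments, errors as standard deviations.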

SMILES: CN(C)C(=O)[C@H](Cc1ccccc1)NC(=O)[C@H]1O[C@@H]1C(=O)NCCc1ccccn1 [CLIK-148, reference compound]
Decrease of intracellular fluorescence intensity of 7 (DU-145 cells): over 50%
CTSL kinact/Ki (CTSL [1]): 11000 ± 3000 M⁻¹ s⁻¹

Ki (CTSB): 296 ± 8 µM
kinact/KI (CTSB; pH 5.5, read-out: CTSB kinact/Ki): 9 M⁻¹ s⁻¹
Ki (CTSL [2]): 0.74 ± 0.05 µM
kinact/Ki ratio CTSL/CTSS (selectivity) (CTSL [2]; CTSL over CTSS): 8
kinact/KI (CTSL [2]; pH 5.5, read-out: CTSL kinact/Ki): 42300 ± 4100 M⁻¹ s⁻¹
kinact (CTSL [2]; read-out: CTSL kinact (rate of irreversible inactivation)): 0.031 ± 0.002 s⁻¹
Fold enhancement of CTSL kinact/Ki relative to free inhibitor 1 (CTSL [2]; relative to 1): roughly 3 fold
Ki (CTSS): 3 ± 0.8 µM
kinact/KI (CTSS; pH 6.5, read-out: CTSS kinact/Ki): 5300 ± 200 M⁻¹ s⁻¹
SMILES: CN(C)C(=O)C(Cc1ccccc1)NC(=O)[C@H]1O[C@@H]1C(=O)NCCCNC(=O)c1ccc(-c2ccccn2)nc1 (stereo partly drawn) [Compound 2, (2S,3S)-N^2-(3-([2,2′-Bipyridine]-5-carboxamido)-propyl)-N^3-(1-(dimethylamino)-1-oxo-3-phenylpropan-2-yl)-oxirane-2,3-dicarboxamide]

SMILES: O=S(=O)([O-])C(F)(F)F.[C-]#[O+].[C-]#[O+].[C-]#[O+].[Re+].c1ccncc1.c1cnc2c(c1)ccc1cccnc12 [[Re(phen)(CO)3(pyridine)](OTf), reference compound]
CTSL inhibition, in words (CTSL [2]; at concentrations up to 100 μM): no inhibition
